# Reference: ChEMBL document CHEMBL1817593, “C5'-Alkyl Substitution Effects on Digitoxigenin α-l-Glycoside Cancer Cytotoxicity” (ACS Med Chem Lett, 2011)
# Experiments:
# NCI-H460 [1] = assay: Induction of apoptosis in human NCI-H460 cells in serum free medium at 50 nM after 12 hrs by Hoechst 33342/propidium iodide staining based fluorescence microscopy; format: functional
# Summary of the method: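 NCI-H460 cells exposed to a single 50 nM concentration for 12 h. Cells stained with Hoechst 33342 and propidium iodide. Blue cells with condensed or fragmented nuclei were scored as apoptotic and red, ruptured cells as necrotic. Result given as % apoptotic cell death; N = 6, one-way ANOVA.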
# NCI-H460 [2] = assay: Cytotoxicity against human NCI-H460 cells assessed as cell death in serum free medium at 10 nM after 12 hrs by Hoechst 33342/propidium iodide staining based fluorescence microscopy; format: functional
# Summary of the method: (§1)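 NCI-H460 human lung cancer cells exposed 12 h to 10 nM–10 μM drug, including a 50 nM single-concentration test. Nuclei were stained with Hoechst 33342 and necrotic cells with propidium iodide. Apoptotic cells were scored by condensed or fragmented blue nuclei and necrotic cells by red PI staining. Total cell death (apoptosis plus necrosis) was recorded; N = 6.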
# NCI-H460 [3] = assay: Cytotoxicity against human NCI-H460 cells assessed as cell death in serum free medium at 25 nM after 12 hrs by Hoechst 33342/propidium iodide staining based fluorescence microscopy; format: functional; summary of the method: as §1
# NCI-H460 [4] = assay: Cytotoxicity against human NCI-H460 cells assessed as cell death in serum free medium at 50 nM after 12 hrs by Hoechst 33342/propidium iodide staining based fluorescence microscopy; format: functional; summary of the method: as §1
# NCI-H460 [5] = assay: Cytotoxicity against human NCI-H460 cells assessed as cell death in serum free medium at 75 nM after 12 hrs by Hoechst 33342/propidium iodide staining based fluorescence microscopy; format: functional; summary of the method: as §1
# NCI-H460 [6] = assay: Cytotoxicity against human NCI-H460 cells assessed as cell death in serum free medium at 100 nM after 12 hrs by Hoechst 33342/propidium iodide staining based fluorescence microscopy; format: functional; summary of the method: as §1
# NCI-H460 [7] = assay: Cytotoxicity against human NCI-H460 cells assessed as cell death in serum free medium at 250 nM after 12 hrs by Hoechst 33342/propidium iodide staining based fluorescence microscopy; format: functional; summary of the method: as §1
# NCI-H460 [8] = assay: Cytotoxicity against human NCI-H460 cells assessed as cell death in serum free medium at 500 nM after 12 hrs by Hoechst 33342/propidium iodide staining based fluorescence microscopy; format: functional; summary of the method: as §1
# NCI-H460 [9] = assay: Cytotoxicity against human NCI-H460 cells assessed as cell death in serum free medium at 1000 nM after 12 hrs by Hoechst 33342/propidium iodide staining based fluorescence microscopy; format: functional; summary of the method: as §1
# NCI-H460 [10] = assay: Cytotoxicity against human NCI-H460 cells assessed as cell death in serum free medium at 10000 nM after 12 hrs by Hoechst 33342/propidium iodide staining based fluorescence microscopy; format: functional; summary of the method: as §1
# NCI-H460 [11] = assay: Induction of apoptosis in human NCI-H460 cells in serum free medium after 12 hrs by Hoechst 33342/propidium iodide staining based fluorescence microscopy; format: functional, cell-based; details: for IC50: NCI-H460, 12 h
# Summary of the method: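 NCI-H460 cells treated for 12 h at 10 nM to 10 μM. Total cell death (apoptosis plus necrosis) scored by Hoechst 33342/propidium iodide staining, with N = 6 and two-way ANOVA. IC50 obtained by nonlinear regression. Table values are the mean of three independent experiments with duplicate determinations.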
# NCI-H460 [12] = assay: Cytotoxicity against human NCI-H460 cells assessed as cell viability at 1 nM after 48 hrs by MTT assay; format: functional; details: NCI-H460, 48 h, read-out: Activity
# Summary of the method: (§2)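 Viability of NCI-H460 cells was measured by MTT (mitochondrial enzymatic activity) after 48 h exposure, within a dose series spanning 1 nM–10 μM. N = 9, analysed by two-way ANOVA.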
# NCI-H460 [13] = assay: Cytotoxicity against human NCI-H460 cells assessed as cell viability at 10 nM after 48 hrs by MTT assay; format: functional; details: NCI-H460, 48 h, read-out: Activity; summary of the method: as §2
# NCI-H460 [14] = assay: Cytotoxicity against human NCI-H460 cells assessed as cell viability at 25 nM after 48 hrs by MTT assay; format: functional; details: NCI-H460, 48 h, read-out: Activity; summary of the method: as §2
# NCI-H460 [15] = assay: Cytotoxicity against human NCI-H460 cells assessed as cell viability at 50 nM after 48 hrs by MTT assay; format: functional; details: NCI-H460, 48 h, read-out: Activity; summary of the method: as §2
# NCI-H460 [16] = assay: Cytotoxicity against human NCI-H460 cells assessed as cell viability at 100 nM after 48 hrs by MTT assay; format: functional; details: NCI-H460, 48 h, read-out: Activity; summary of the method: as §2
# NCI-H460 [17] = assay: Cytotoxicity against human NCI-H460 cells assessed as cell viability at 500 nM after 48 hrs by MTT assay; format: functional; details: NCI-H460, 48 h, read-out: Activity; summary of the method: as §2
# NCI-H460 [18] = assay: Cytotoxicity against human NCI-H460 cells assessed as cell viability at 1000 nM after 48 hrs by MTT assay; format: functional; details: NCI-H460, 48 h, read-out: Activity; summary of the method: as §2
# NCI-H460 [19] = assay: Cytotoxicity against human NCI-H460 cells assessed as cell viability after 48 hrs by MTT assay; format: functional; details: NCI-H460, 48 h
# Summary of the method: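 NCI-H460 cells were exposed to drug for 48 h, and viability was read by MTT as mitochondrial enzymatic activity. GI50 was derived from dose-response curves (1 nM–10 μM). Values are from three independent experiments with duplicate determinations, given with standard error of the mean.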
# NCI-H460 [20] = assay: Growth inhibition of human NCI-H460 cells after 48 hrs by MTT assay; format: functional
# Summary of the method: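 NCI-H460 viability measured by MTT (mitochondrial enzymatic activity) after 48 h exposure at 1 nM to 10 μM. GI50 derived from dose-response curves, with N = 9 and two-way ANOVA. Values are the mean of three independent experiments with duplicate determinations.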
# NCI-H460 [21] = assay: Ratio of digitoxin IC50 to compound IC50 for human NCI-H460 cells after 12 hrs by Hoechst 33342/propidium iodide staining based fluorescence microscopy; format: functional
Compound,Activity (NCI-H460 [1]) [%],Activity (NCI-H460 [2]) [%],Activity (NCI-H460 [3]) [%],Activity (NCI-H460 [4]) [%],Activity (NCI-H460 [5]) [%],Activity (NCI-H460 [6]) [%],Activity (NCI-H460 [7]) [%],Activity (NCI-H460 [8]) [%],Activity (NCI-H460 [9]) [%],Activity (NCI-H460 [10]) [%],Activity (NCI-H460 [11]),IC50 (NCI-H460 [11]) [nM],viability at 0.001 µM (NCI-H460 [12]) [%],viability at 0.01 µM (NCI-H460 [13]) [%],viability at 0.025 µM (NCI-H460 [14]) [%],viability at 0.05 µM (NCI-H460 [15]) [%],viability at 0.1 µM (NCI-H460 [16]) [%],viability at 0.5 µM (NCI-H460 [17]) [%],viability at 1 µM (NCI-H460 [18]) [%],GI50 (NCI-H460 [19]) [nM],other results
CC[C@@H]1O[C@@H](O[C@H]2CC[C@@]3(C)[C@H](CC[C@@H]4[C@@H]3CC[C@]3(C)[C@@H](C5=CC(=O)OC5)CC[C@]43O)C2)CC[C@H]1O,18.75,13.46,19.43,22.56,39.69,69.05,87.87,99.58,100,100,Dose-dependent effect,87.3,73.3,20.6,9.23,8.21,6.81,5.41,4.5,2.19,"GI50 (NCI-H460 [20]): Dose-dependent effect; GI50 (NCI-H460 [20]; NCI-H460, 48 h): 2 nM"
CC(C)[C@@H]1O[C@@H](O[C@H]2CC[C@@]3(C)[C@H](CC[C@@H]4[C@@H]3CC[C@]3(C)[C@@H](C5=CC(=O)OC5)CC[C@]43O)C2)[C@H](O)[C@H](O)[C@H]1O,15.425,12.81,19.33,24.42,37.08,45.94,73.97,100,100,100,Dose-dependent effect,130,77.4,47.3,35,22.8,9.88,6.11,5.76,6.32,"GI50 (NCI-H460 [20]): Dose-dependent effect; GI50 (NCI-H460 [20]; NCI-H460, 48 h): 6 nM"
C[C@@H]1O[C@@H](O[C@H]2CC[C@@]3(C)[C@H](CC[C@@H]4[C@@H]3CC[C@]3(C)[C@@H](C5=CC(=O)OC5)CC[C@]43O)C2)[C@H](O)[C@H](O)[C@H]1O,41.603,16.47,24.53,48.79,78.16,89.5,100,100,100,100,Dose-dependent effect,51.7,77.8,11.8,8.72,7.16,6.11,5.81,5.46,2.1,"Ratio IC50 (NCI-H460 [21]): 4; GI50 (NCI-H460 [20]): Dose-dependent effect; GI50 (NCI-H460 [20]; NCI-H460, 48 h): 2 nM"
CC(C)C[C@@H]1O[C@@H](O[C@H]2CC[C@@]3(C)[C@H](CC[C@@H]4[C@@H]3CC[C@]3(C)[C@@H](C5=CC(=O)OC5)CC[C@]43O)C2)[C@H](O)[C@H](O)[C@H]1O,9.9487,12.15,14.36,17.66,24.5,36.73,68.62,100,100,100,Dose-dependent effect,167,82.4,57.7,40.6,26.1,12.4,6.69,5.9,13.4,"GI50 (NCI-H460 [20]): Dose-dependent effect; GI50 (NCI-H460 [20]; NCI-H460, 48 h): 13 nM"
CCC[C@@H]1O[C@@H](O[C@H]2CC[C@@]3(C)[C@H](CC[C@@H]4[C@@H]3CC[C@]3(C)[C@@H](C5=CC(=O)OC5)CC[C@]43O)C2)[C@H](O)[C@H](O)[C@H]1O,15.692,15.86,20.15,23.16,34.1,52.06,84.94,100,100,100,Dose-dependent effect,116,81.4,39.3,16.1,9.27,7.06,5.87,5.81,4.88,"GI50 (NCI-H460 [20]): Dose-dependent effect; GI50 (NCI-H460 [20]; NCI-H460, 48 h): 5 nM"
CC[C@@H]1O[C@@H](O[C@H]2CC[C@@]3(C)[C@H](CC[C@@H]4[C@@H]3CC[C@]3(C)[C@@H](C5=CC(=O)OC5)CC[C@]43O)C2)[C@H](O)[C@H](O)[C@H]1O,30.625,15.02,24.93,42.16,71.83,80.15,98.51,100,100,100,Dose-dependent effect,56.9,73.2,20,10.3,8.28,6.64,6.13,5.71,2.14,"GI50 (NCI-H460 [20]): Dose-dependent effect; GI50 (NCI-H460 [20]; NCI-H460, 48 h): 2 nM"
